# GRK2 inh = human GRK2 inhibition via aptamer displacement; bead flow cytometry, FAM-aptamer displacement from GRK2; AID 488847; P25098; hit rate 0.59% among 330,000; inhibition of aptamer binding, % at 10 µM;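 active = inhibition of aptamer binding above 40%, roughly 3 SD of noise, on plates passing a quality check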;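 note: median bead fluorescence of bound FAM aptamer so fluorescent compounds give negative values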
# SR-BI DiI inh = blocks mouse SR-BI lipid uptake from DiI-HDL. ldlA[mSR-BI] CHO cells, DiI-HDL uptake fluorescence, 3 h. inhibition, % at 12.5 µM. hit rate 0.96% among 320,000. AID 488896;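 active = mean replicate inhibition of at least 70% and a set share of replicates each scoring 70 or more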;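 note: 0% = median of neutral control wells and 100% = median of positive control wells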
# Rin1 Abl inh = blocks binding of human Rin1 to Abl. TR-FRET Rin1/Abl binding, biochemical. hit rate 0.4% among 360,000. AID 588664. inhibition, % at 7.35 µM; in the data active = inhibition above about 5%, passing the limit was not always enough
# Target sequence (P00519 whole entry, looked up): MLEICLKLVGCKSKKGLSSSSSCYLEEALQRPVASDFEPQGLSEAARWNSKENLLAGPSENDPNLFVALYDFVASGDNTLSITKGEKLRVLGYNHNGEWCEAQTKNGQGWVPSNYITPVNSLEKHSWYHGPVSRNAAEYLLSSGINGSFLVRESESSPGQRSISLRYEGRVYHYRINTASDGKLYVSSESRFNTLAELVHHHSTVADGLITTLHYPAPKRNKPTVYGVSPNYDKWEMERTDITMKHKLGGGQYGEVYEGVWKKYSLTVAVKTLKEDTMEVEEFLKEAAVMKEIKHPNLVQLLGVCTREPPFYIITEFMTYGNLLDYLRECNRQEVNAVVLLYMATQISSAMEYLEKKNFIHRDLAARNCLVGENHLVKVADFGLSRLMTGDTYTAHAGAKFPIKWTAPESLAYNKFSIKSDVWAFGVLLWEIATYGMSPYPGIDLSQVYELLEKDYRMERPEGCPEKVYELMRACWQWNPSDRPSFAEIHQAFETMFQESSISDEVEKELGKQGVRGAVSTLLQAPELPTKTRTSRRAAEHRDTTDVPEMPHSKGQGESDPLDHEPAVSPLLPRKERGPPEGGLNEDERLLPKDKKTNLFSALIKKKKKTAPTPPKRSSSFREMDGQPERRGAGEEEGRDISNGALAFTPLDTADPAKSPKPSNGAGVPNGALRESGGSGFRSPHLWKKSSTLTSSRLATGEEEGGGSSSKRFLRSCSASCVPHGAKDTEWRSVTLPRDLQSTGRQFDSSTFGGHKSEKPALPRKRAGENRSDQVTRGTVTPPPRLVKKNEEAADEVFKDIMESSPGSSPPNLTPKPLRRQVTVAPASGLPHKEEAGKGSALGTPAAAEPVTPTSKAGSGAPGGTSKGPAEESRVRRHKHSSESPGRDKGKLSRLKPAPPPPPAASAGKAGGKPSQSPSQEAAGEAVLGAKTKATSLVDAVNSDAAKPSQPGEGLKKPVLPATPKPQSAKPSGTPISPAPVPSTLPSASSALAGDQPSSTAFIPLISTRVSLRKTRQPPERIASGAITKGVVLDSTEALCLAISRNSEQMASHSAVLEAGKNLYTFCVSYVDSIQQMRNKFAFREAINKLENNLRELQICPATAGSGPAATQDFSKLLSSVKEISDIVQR
# Target sequence (Q13671 whole entry, looked up): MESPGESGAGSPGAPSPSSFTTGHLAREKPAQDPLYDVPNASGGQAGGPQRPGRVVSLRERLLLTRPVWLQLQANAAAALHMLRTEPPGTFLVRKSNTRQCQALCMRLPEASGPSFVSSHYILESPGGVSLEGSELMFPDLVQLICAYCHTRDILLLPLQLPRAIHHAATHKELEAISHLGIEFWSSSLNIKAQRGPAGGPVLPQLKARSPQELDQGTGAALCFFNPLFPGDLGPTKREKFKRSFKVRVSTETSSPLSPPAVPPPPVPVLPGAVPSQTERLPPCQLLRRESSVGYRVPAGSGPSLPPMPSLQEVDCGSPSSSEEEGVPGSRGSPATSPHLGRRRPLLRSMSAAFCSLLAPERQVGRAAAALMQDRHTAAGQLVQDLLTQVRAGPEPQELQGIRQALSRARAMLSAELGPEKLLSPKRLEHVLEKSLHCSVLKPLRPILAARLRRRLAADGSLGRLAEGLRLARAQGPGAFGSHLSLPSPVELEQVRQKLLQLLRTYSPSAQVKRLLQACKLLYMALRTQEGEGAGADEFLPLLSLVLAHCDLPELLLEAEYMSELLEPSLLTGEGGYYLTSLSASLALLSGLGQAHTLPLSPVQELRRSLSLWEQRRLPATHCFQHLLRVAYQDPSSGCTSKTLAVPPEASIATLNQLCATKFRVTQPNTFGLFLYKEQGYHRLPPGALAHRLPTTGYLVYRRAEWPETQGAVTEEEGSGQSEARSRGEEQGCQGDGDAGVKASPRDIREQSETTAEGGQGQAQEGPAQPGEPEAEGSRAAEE
# SR-BI DiI-HDL act = activators of SR-BI mediated HDL lipid uptake | CHO ldlA[mSR-BI] cells, DiI-HDL uptake fluorescence, 3 h; 100 = double the neutral-control signal | activation, % at 12.5 µM | hit rate 0.096% among 320,000;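 active = mean replicate activation of at least 60% and every replicate at or above 60%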;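 note: 0% = median plate neutral-control signal and 100% = twice that signal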
#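 Material: SR-BI-overexpressing, LDLR-lacking CHO cells; schedule: compound exposure 3 h, 37 °C; reagent: DiI-labelled HDL at 10 µg/mL final; technique: bottom-read fluorescence, 550/595 nm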
# * = called active by the depositor; . = no result shown. Compounds with a hit are over-represented: about 1.9% of the library has one in this group of screens.
SMILES,GRK2 inh,SR-BI DiI inh,Rin1 Abl inh,SR-BI DiI-HDL act
CCOc1ccc(-c2c(C(=O)N/N=C/c3ccc(OC(C)C)cc3)nnn2-c2nonc2N)cc1,0,77*,-3,-77
Oc1ccc(Br)cc1-c1cc(-c2ccccc2)n[nH]1,0,48,1,-48
O=c1[nH]c(C2CCN(S(=O)(=O)c3ccc4c(c3)OCCO4)CC2)nc2c1nnn2Cc1ccc(F)cc1,0,-94,1,94*
S=C(NCc1ccccc1)N1CCN(c2ccccc2)CC1,0,-78,2,78*
O=C(NCCSCc1ccc(Cl)cc1)c1cccs1,0,-4,1,4
COc1ccc(C(=O)N2CCC(C)(C(=O)NS(=O)(=O)C3CC3)C2)cc1 (centres undefined),.,.,-1,.
COc1ccc(OCC(=O)N2c3ccccc3CC2C)c([N+](=O)[O-])c1 (centres undefined),0,58,0,-58
Cc1cc(C)cc(CC(=O)N2CCC2(C)C(=O)NS(=O)(=O)c2cc(C)ccc2F)c1 (centres undefined),.,.,1,.
CC(=O)Nc1ccc(Nc2nc(-c3sc(C)nc3C)cs2)cc1,1,74*,1,-74
CCC(=O)c1ccc(OCC(=O)OCC(=O)c2cc(C)n(C3CC3)c2C)cc1,0,-9,0,9
CCc1ccc(C(=O)NCc2cnn(C)c2)s1,1,-3,1,3
N#CCCN1CCCc2cc(N=Nc3ccc(C(F)(F)F)cc3)ccc21,2,98*,0,-98
Cc1ccc(-c2cc(C(=O)NCCc3ccc(S(N)(=O)=O)cc3)c3ccccc3n2)cc1,5,86*,1,-86
COc1ccc(NC(=O)C2(C)CCN2C(=O)C(C)C)cc1F (centres undefined),.,.,-1,.
CCOC1=C2[C@H](c3ccccc3)N(S(=O)(=O)c3ccc(C)cc3)C(C(C)(C)C)[C@H]2C(C#N)(C#N)C(C#N)(C#N)C1 (some centres undefined),.,.,1,.
COc1ccc(CCNC(=O)CSCC(=O)Nc2cc(S(C)(=O)=O)ccc2Cl)cc1,1,51,5,.
C#CCOc1ccc(C2C(C#N)=C(N)Oc3cc(O)ccc32)cc1 (centres undefined),0,14,-2,-14
COc1ccc(C(=O)N/N=C(\C)c2ccc3c(c2)C2C=CCC2C(c2ccccc2)N3)cc1 (centres undefined),0,25,-2,-25
CCOC(=O)C1=C(C)N[C@@]2(O)c3ccccc3C(=O)[C@@]12O,2,-2,3,8
O=C1CSC(=S)N1,3,-25,4,25
OC[C@@H]1CN(Cc2cccs2)C[C@H](n2cnc3c(NCc4ccncc4)ncnc32)O1,.,.,0,.
COc1ccc(-c2nnc(-c3cc(OC)c(OC)c(OC)c3)o2)cc1OC,0,76*,-2,-76
O=C(c1cc(C2CC2)nn1-c1ccccc1)N1CCN(S(=O)(=O)c2ccccc2F)CC1,.,.,-3,.
Cc1ccc(N=C2NC(=O)/C(=C/c3cn(C)c4ccccc34)S2)cc1C,3,81*,-7,-81
CCOc1ccccc1NC(=O)c1sc2ncn(CC(=O)N3CCOCC3)c(=O)c2c1C,1,71*,3,-71
SMILES,GRK2 inh,SR-BI DiI inh,Rin1 Abl inh,SR-BI DiI-HDL act
COc1ccc(-c2cc3cc(OC)c(OC)cc3c(C)n2)cc1,2,80*,-6,-43
COc1cc(C(=O)Nc2cccc(S(=O)(=O)N3CCCC3)c2)c([N+](=O)[O-])cc1OC,3,74*,1,-74
C/C(CCc1ccc2c(c1)OCO2)=N\NC(=S)NC(C)C,0,77*,-1,-77
N#Cc1cccc(NCC(=O)Nc2ccc3c(c2)OCCO3)c1,5,7,-4,-7
CC1CCN(c2nnc(-c3ccccc3)c3ccccc23)CC1,0,84*,1,-84
C=CCC1S/C(=N/N=C/c2cccs2)NC1=O (centres undefined),0,10,-3,-10
Cc1cc(C)cc(OCC(=O)N/N=C/c2ccncc2)c1,55*,-7,0,7
COCCN(C(=O)CN1CCc2ccccc21)c1c(N)n(Cc2ccccc2)c(=O)[nH]c1=O,0,-31,4,.
CCOc1cccc(/C=N/NC(=O)c2cc(-c3cccn3C)n[nH]2)c1O,0,104*,-1,-104
CCOc1ccc(NC(=O)CN2CCN(CC(=O)Nc3cccc(F)c3)CC2)cc1,0,50,2,-50
Oc1ccc(Br)cc1-c1cc(-c2ccc(Cl)cc2)n[nH]1,0,75*,0,-75

# Screening data from PubChem BioAssay.
